In the library only some 2.8% were active in any assay of this set; here they are far more common.
SIRT5 block: SIRT5 desuccinylase inhibitors, primary screen, biochemical, fluorescence imaging, single point, set 5; Purified SirT5, succinyl-peptide AMC, trypsin-coupled fluorescence; AID 652115, 2013; hit rate 1.1% among 330,000; inhibition, % at 15 µM; NAD-dependent protein deacylase sirtuin-5, mitochondrial (Homo sapiens), Q9NXA8; in the data active means inhibition above about 15%; inconclusive means no clear call, values can overlap the other calls
Target sequence (Q9NXA8 whole entry, looked up): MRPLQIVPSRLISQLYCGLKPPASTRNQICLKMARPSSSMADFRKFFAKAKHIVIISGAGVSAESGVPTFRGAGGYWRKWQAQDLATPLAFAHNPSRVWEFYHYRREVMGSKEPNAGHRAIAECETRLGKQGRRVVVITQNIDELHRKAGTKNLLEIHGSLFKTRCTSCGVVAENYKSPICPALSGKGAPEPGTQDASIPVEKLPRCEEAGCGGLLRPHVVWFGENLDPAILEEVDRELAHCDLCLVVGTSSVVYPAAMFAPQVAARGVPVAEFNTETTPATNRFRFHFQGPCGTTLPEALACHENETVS
E-selectin induc: E-selectin induction in HUVECs, primary screen, imaging, HUVEC, immunofluorescence imaging, single point; P16581; AID 686992, 2013; hit rate 0.37% among 260,000; normalized: neutral wells 0, TNF-alpha wells 100; activation, % at 7.58 µM;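 active means mean E-selectin-positive cell signal at least 10% of the positive control, reached in at least 60% of replicates, without over 20% cell loss; inconclusive means no rule given, readout overlaps actives, possibly toxicity-flagged; inactive means the rest, including those meeting only one limit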
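Assay system: HUVEC primary endothelial cells. Input: 3,000 HUVEC seeded per well. Doses: one compound dose added by pin transfer. Read-out basis: % PE-positive cells. Benchmarks: TNF-alpha high, DMSO low. Detection: immunofluorescence imaging. Buffer or medium: EGM-2, gelatin.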
DENV2 CPE rescue: inhibitors of DENV2 cytopathic effect, primary screen, cell-based, plate reader, single concentration; DENV2-infected cells, cytopathic effect rescue; CPE inhibition, % at 9.99 µM; hit rate 1.7% among 350,000; in the data active means CPE inhibition above about 20%, passing the limit was not always enough; inconclusive means no clear call, values can overlap the other calls; tested in BHK-21 cells;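 further: 0% = median of neutral control wells and 100% = median of positive control wells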
* hit, by the source's call; ? = inconclusive; . = no result shown; ! = not active in a repeat.

SMILES	SIRT5 block	E-selectin induc	DENV2 CPE rescue
COc1ccccc1NC(=O)C(C)OC(=O)C1CC(=O)N(Cc2ccco2)C1 (centres undefined)	.	0	9
N#Cc1cccnc1N1CCN(C(=O)c2ccc3c(c2)S(=O)(=O)c2ccccc2C3=O)CC1	2	0	-3
OC[C@@H]1[C@@H](c2ccccc2)C2(CN(CC3CCOCC3)C2)N1Cc1nccs1	0	0	51*
Cc1ccc(S(=O)(=O)NC2CCN(Cc3cccc(OCCO)c3)CC2)cc1	.	.	-3
Cc1ccc(SCc2cc(=O)n(C)[nH]2)cc1	1	82*	0
COC(=O)C1(C(=O)OC)c2ncccc2N(S(=O)(=O)c2ccc(C)cc2)C1CC(=O)c1ccccc1 (centres undefined)	-2	0	21*
C[C@H](CO)N1C[C@H](C)[C@H](CN(C)C(=O)[C@H](Cc2ccccc2)N(C)C)OCc2ccccc2-c2c(n(C)c3ccccc23)C1=O	5	0	5
COCC#Cc1ccc2c(c1)O[C@H](CN(C)CC1CC1)[C@H](C)CN([C@@H](C)CO)S2(=O)=O	-3	0	-7
Cc1noc(C)c1S(=O)(=O)Nc1ccc2c(c1)CC(=O)N([C@@H](C)CO)C[C@@H](C)[C@H](CN(C)C(=O)NC1CCCCC1)O2	-3	7	22*
CO[C@@H]1CN(C)C(=O)c2cc(NC(C)=O)ccc2OC[C@H](C)N(C(=O)c2ccccn2)C[C@@H]1C	0	0	17
COc1ccc(CN(C)C[C@H]2Oc3c(NC(=O)c4nc5ccccc5s4)cccc3C(=O)N([C@@H](C)CO)C[C@@H]2C)cc1	8	0	-1
COc1ccc(-c2cnc3c(c2)C(=O)N([C@H](C)CO)C[C@@H](C)[C@@H](CN(C)C)O3)cc1	3	0	12
CN1c2ccc(-c3ccccc3F)cc2[C@H]2[C@H](CCN2S(=O)(=O)c2ccc(F)cc2)[C@@H]1CO	.	0	.
CC(C)C[C@@H](CN1CCCC1CN1C(=S)NC[C@@H]1Cc1ccc(O)cc1)N1C[C@H](Cc2ccc(O)cc2)N(CC2CCCCCC2)C1=S (some centres undefined)	0	0	41*
C[C@@H]1CN([C@@H](C)CO)C(=O)c2cc(/C=C/c3ccccc3)cnc2O[C@@H]1CN(C)C(=O)C1CC1	.	0	.
COc1ccc2c3c(n(C)c2c1)[C@@H](CO)N(C(=O)c1cnccn1)CC31CCN(C)CC1	.	0	-3
CSc1ccccc1OCc1cc(C(=O)N2CCc3[nH]cnc3C2c2ccccn2)no1 (centres undefined)	-2	-1	50*
C/C=C/c1cnc2c(c1)C(=O)N([C@H](C)CO)C[C@@H](C)[C@H](CN(C)Cc1cncnc1)O2	-4	0	-2
CCCCOc1ccc(C(=O)NCC(=O)NCC(c2ccc(OC)cc2)N2CCOCC2)cc1 (centres undefined)	0	.	11
Cc1cccc(S(=O)(=O)N(C)C[C@H]2OCc3cnnn3CCCC(=O)N([C@H](C)CO)C[C@@H]2C)c1	21*!	-2	?
CC(C)NC(=O)Nc1ccc2c(c1)CC(=O)N([C@H](C)CO)C[C@H](C)[C@@H](CN(C)Cc1ccc(C(=O)Nc3ccccc3N)cc1)O2	-4	0	13
COc1cc(Cl)c(CN2CCCC(CO)(Cc3ccccc3F)C2)cc1OC (centres undefined)	101*	.	-4
CC(C)Oc1ccc(S(=O)(=O)N2CCOCC2)cc1NC(=O)c1cc([N+](=O)[O-])ccc1N1CCOCC1	2	0	72*
CO[C@H]1CN(C)C(=O)c2ccc(NC(=O)Nc3cccc(F)c3)cc2OC[C@H](C)N(C(=O)Nc2c(C)noc2C)C[C@@H]1C	.	0	-4
CCCC#Cc1ccc([C@H]2[C@H](CO)N3C(=O)CN(C(=O)Nc4ccc(F)cc4)C[C@@H]23)cc1	3	0	-2
SMILES	SIRT5 block	E-selectin induc	DENV2 CPE rescue
O=C(c1ccc2c(c1)OCO2)N1CC(=O)N2[C@H](CO)[C@@H](c3ccc(C#CCC4CCCC4)cc3)[C@H]2C1	16*	-1	1
Cc1ccc(S(=O)(=O)Nc2ccc3c(c2)CC(=O)N([C@@H](C)CO)C[C@H](C)[C@H](CN(C)Cc2ccncc2)O3)cc1	0	2	5
COc1ccc(NC(=O)N(C)C[C@H]2Oc3c(NS(=O)(=O)c4ccc(Cl)cc4)cccc3C(=O)N([C@@H](C)CO)C[C@H]2C)cc1	5	0	?
Cc1ccc(-c2ccc3c(c2)O[C@@H](CN(C)Cc2ccccc2)[C@@H](C)CN([C@H](C)CO)S3(=O)=O)cc1	-3	0	-3
COCC(=O)N1[C@H](CO)[C@@H](c2ccccc2)[C@H]1CNC(=O)c1ccccn1	7	0	4
Cc1cccc(S(=O)(=O)N2CCCCN3[C@H](C2)[C@H](c2ccc(-c4ccncc4)cc2)[C@@H]3CO)c1	3	0	-7
CC(C)C#Cc1ccc2c(c1)O[C@H](CN(C)C)[C@@H](C)CN([C@H](C)CO)S2(=O)=O	0	0	-3
COc1ccc(OCC(=O)Nc2ccc(NC(=O)c3cccs3)cc2)cc1	102*	0	0
COc1ccc(NC(=O)Nc2ccc3c(c2)CC(=O)N([C@H](C)CO)C[C@H](C)[C@@H](CN(C)C)O3)cc1	-1	-3	-2
CCN(CC)c1nc2c(c(=O)[nH]c(=O)n2C)n1Cc1ccccc1	102*	.	-2
COc1ccccc1NC(=O)N[C@@H]1CC[C@H](CCNC(=O)Cc2ccccn2)O[C@@H]1CO	1	0	6
CC(O)(C(=O)c1ccccc1)c1ccccc1 (centres undefined)	.	0	10
CCOC(=O)C1CCCN(C(=O)c2cccc3ccccc23)C1 (centres undefined)	-3	0	-1
CS(=O)(=O)Nc1ccc2c(c1)[C@@H]1C[C@@H](CC(=O)NC3CCCCC3)O[C@H](CO)[C@@H]1O2	-2	0	-5
CC1CCCCN1CCCNC(=O)c1c(O)nc2ccccn2c1=O (centres undefined)	-8	1	19
